# Sampled rows, rich in hits. Any-hit rate of the full collection: about 4.9%.
# FLuc act counter = FLuc activators, initial screening, artefact control for FLuc-dependent activation tests, biochemical, ATPlite luminescence. ATPlite luciferase biochemical, 10 min; 0 = ATP-free wells, 1 = DMSO control. AID 1027, 2008. 200,000 tested, under 10 active. activation factor at 10 µM;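 active = luciferase activation factor, scaled between plate controls, of at least 2 with compound at 10 µM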
# Target sequence (P08659 whole entry, looked up): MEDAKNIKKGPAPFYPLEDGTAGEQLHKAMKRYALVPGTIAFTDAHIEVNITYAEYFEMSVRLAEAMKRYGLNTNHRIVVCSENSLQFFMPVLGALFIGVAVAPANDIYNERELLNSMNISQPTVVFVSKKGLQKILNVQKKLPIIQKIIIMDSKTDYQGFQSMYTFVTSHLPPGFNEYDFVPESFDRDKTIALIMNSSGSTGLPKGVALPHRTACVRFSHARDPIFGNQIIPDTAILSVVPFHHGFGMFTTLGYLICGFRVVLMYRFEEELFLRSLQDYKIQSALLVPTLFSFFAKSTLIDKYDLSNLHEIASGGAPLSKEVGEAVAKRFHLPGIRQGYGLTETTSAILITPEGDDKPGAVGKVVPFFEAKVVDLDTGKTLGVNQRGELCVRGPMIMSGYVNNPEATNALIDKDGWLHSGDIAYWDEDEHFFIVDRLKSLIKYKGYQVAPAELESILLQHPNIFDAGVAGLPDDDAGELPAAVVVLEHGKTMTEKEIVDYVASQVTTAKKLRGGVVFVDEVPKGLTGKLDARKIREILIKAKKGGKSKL
#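 Assay system – cell-free luciferase reagent · Medium – PBS-based ATP solution · Dosing – test compounds dosed from 2 mM stocks in 100% DMSO · Timing – 10 min, room temperature · Technique – light output (luminescence) · Measure – luminescence gain marking luciferase activators · Controls – No-ATP low control, compound-free enzyme-plus-ATP high control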
# STAT3 activator = IL-6 driven STAT3 reporter potentiators, primary screen, U3A cells, luciferase, luminescence, MLSCN library; IL-6 STAT3-luciferase reporter; 100% = signal with IL-6 EC80 alone; activation (% of control), % at 5.6 µM; 190,000 tested, 0.91% active; AID 871, 2007;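 active = activation above the screen-wide mean of compound activation plus 3 SD, cut at about 130% in these data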;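 also: 0% = background luminescence of wells with medium and substrate only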
#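 Material: human STAT1-deficient U3A cells with stable STAT3-luciferase reporter / Probe or stimulus: IL-6 stimulus at 33 ng/mL final / Schedule: 1 h compound pre-exposure, 6 h IL-6 stimulation, 37 °C / Technique: luminescence / Read-out basis: percent of IL-6-only median luminescence / Control set: IL-6-only high control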
# STAT3 inh-1 = IL-6 driven STAT3 reporter inhibitors, primary screen, U3A cells, luciferase, luminescence, MLSCN library; IL-6 STAT3-luciferase reporter; host cell line lacks STAT1; inhibition, % at 5.5 µM; 190,000 tested, 0.89% active; AID 862, 2007;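 active = inhibition above the mean inhibition across all screened compounds plus 3 SD, cut at about 44% in these data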;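 also: 0% = DMSO only wells and 100% = 100 µM nifuroxazide control wells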
# FLuc inhib CS = firefly luciferase enzyme inhibitors, primary screen, artefact control for luciferase-based inhibitor screens, biochemical, luminescence, ATPLite | inhibition, % at 10 µM | 10 min | 200,000 tested, 1.5% active | Luciferin 4-monooxygenase (Photinus pyralis), P08659;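 active = inhibition above about 50% when tested at 10 µM, limit read from the data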
# STAT1 activator = STAT1 signaling activators, primary screen, cell-based, HTS, luciferase reporter | NIH 3T3 STAT1-luciferase reporter, IFN-gamma, luminescence; 100% = IFN-gamma alone, no compound | activation (% of control), % at 5.5 µM | 200,000 tested, 2.6% active;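 active = activation above the screen-wide mean activation plus 3 SD, cut at about 130% in these data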;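 also: raw ratio to IFN-gamma control signal so 100% means no change and 0% no light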
# STAT1 inh = STAT1 signaling inhibitors, primary screen, cell-based, HTS, luciferase reporter. 200,000 tested, 0.35% active. NIH 3T3 STAT1-luciferase reporter, IFN-gamma, luminescence. inhibition, % at 5.5 µM. AID 920, 2007;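 active = inhibition above a set limit, the mean inhibition across all tested compounds plus 3 SD, cut at about 34% in these data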;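 also: 0% = IFN-gamma with DMSO and 100% = IFN-gamma with 300 µM nifuroxazide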
# STAT3 inh-2 = STAT3 reporter inhibitors, retest of hits, confirmation, U3A cells, luciferase, luminescence | shares compounds with STAT3 inh-1 | IL-6 STAT3 luciferase reporter; cell line lacks STAT1 | inhibition, % at 5.7 µM | 1,200 tested, 45% active;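 active = inhibition above the hit cutoff computed for the primary STAT3 screen, cut at about 44% in these data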;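 also: 0% = IL-6 plus DMSO and 100% = IL-6 plus nifuroxazide control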
# NFkB inh STAT3ct = NF-kB reporter inhibitors in human cells, confirmation, counter-screen for STAT3 inhibitor project, cell-based, HEK293T, luciferase, TNF-alpha stimulus. 1,200 tested, 36% active. inhibition, % at 5.7 µM. shares compounds with STAT3 inh-1. TNF-alpha induced;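 active = inhibition above the mean of solvent-only control wells plus 3 SD, cutoff set per campaign, cut at about 13% in these data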;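 also: 0% = TNF-alpha with DMSO and 100% = TNF-alpha with MG high control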
# STAT1 inh STAT3c = STAT1 reporter inhibitors, IFN-gamma induced, confirmation, counter-screen for STAT3 inhibitor project, cell-based, NIH 3T3, luciferase luminescence. inhibition, % at 5.7 µM. shares compounds with STAT3 inh-1. NIH 3T3 STAT1-luciferase reporter. AID 1317, 2008. 1,200 tested, 27% active;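 active = inhibition above the mean plus 3 SD of solvent-only control wells, limit set per screening run, cut at about 16% in these data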;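 also: 0% = DMSO with IFN-gamma and 100% = nifuroxazide control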
# * marks the source's active call; other numbers are inactive results; · = not tested or not shown.
SMILES,FLuc act counter,STAT3 activator,STAT3 inh-1,FLuc inhib CS,STAT1 activator,STAT1 inh,STAT3 inh-2,NFkB inh STAT3ct,STAT1 inh STAT3c
COc1ccc(N(CC(=O)Nc2nccs2)S(=O)(=O)c2c(C)[nH]c(=O)[nH]c2=O)cc1,0.9,101,7,7,99,1,·,·,·
COc1cc(C)c(Br)cc1S(=O)(=O)NCc1ccncc1,1,51,61*,-3,76,26,58*,20*,18*
Cc1cc(OCCCC(=O)NC2=NCCS2)ccc1Cl,1.1,95,7,-5,93,8,·,·,·
COc1cccc(OC)c1C(=O)NNC(=O)c1cccc(COc2ccc3c(c2)CCC3)c1,0.8,55,53*,18,76,26,35,23*,21*
Cc1ccc(S(=O)(=O)CC2CSc3nc4ccccc4n32)cc1 (stereo not given),1.1,32,88*,-10,70,34,84*,34*,32*
COCCNc1cc(C)nc2cc(-c3ccc(C)cc3)nn12,0.7,92,12,35,119,-23,·,·,·
O=C(Nc1cccc(O)c1)C(=O)Nc1ccccn1,0.2,42,71*,84*,120,-23,51*,-9,-12
O=C(N/N=C/c1cccs1)C(=O)Nc1cccc(Cl)c1,1,85,19,-2,110,-11,·,·,·
CC1=NN(C(=O)CCc2ccc3c(c2)OCO3)C(O)(C(F)(F)F)C1 (stereo not given),1,106,1,-2,104,-6,·,·,·
COc1ccc(Cn2c(=O)[nH]c3cc(C(=O)N4CCN(Cc5ccccc5)CC4)ccc3c2=O)cc1,1,50,64*,-4,98,2,56*,16*,-7
Cc1nn(C)c(C)c1NC(=O)CSc1nc(C2CC2)nc2c1cnn2-c1ccccc1,1.1,62,50*,-5,96,5,37,7,-3
CC1(C)NC(=O)N(CC(=O)OCc2cc(=O)n3cc(Br)ccc3n2)C1=O,1,102,6,0,95,5,·,·,·
O=C(Nc1cc(Cl)ccn1)C1CCN(S(=O)(=O)c2cccs2)CC1,1.1,56,51*,-6,100,0,43,1,-7
COc1ccc(-n2cc(-c3ccc(C)cc3)[n+]3c2SCC3)cc1,1.1,43,69*,-5,80,22,75*,7,23*
CC(NS(=O)(=O)c1ccc(Cl)cc1)C(=O)NCCC1=CCCCC1 (stereo not given),1.1,104,7,-8,95,5,·,·,·
CCOC(=O)c1c(C)[nH]c(C(=O)OCCOc2ccc(Cl)cc2)c1C,1,103,0,-2,97,4,·,·,·
COc1ccc(OCC(=O)Nc2cc(-c3nn(C)c(=O)c4ccccc34)ccc2OC)cc1,1,61,51*,-1,77,26,48*,22*,25*
Cc1sc(NC(=O)c2ccco2)c(C(c2cccnc2)N2CCC(C)CC2)c1C (stereo not given),1.1,45,68*,-10,92,9,67*,16*,-1
Cc1cc(C)n2nc(C(=O)Nc3ccc4c(c3)OCO4)nc2n1,0.7,100,1,29,113,-14,·,·,·

# Screens: PubChem, several laboratories
